MrgX1 ag = human MrgX1 receptor agonism, primary screen. Q96LB2. MrgX1-HEK293 cells, Fluo-4 calcium fluorescence, agonist mode; active compounds read high. B-score at 10 µM. hit rate 0.44% among 310,000. AID 588627;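 active means calcium response B-score plate-corrected fluorescence ratio at least 3 library SD, with starting fluorescence B-score inside 5 SD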
Target sequence (Q96LB2 whole entry, looked up): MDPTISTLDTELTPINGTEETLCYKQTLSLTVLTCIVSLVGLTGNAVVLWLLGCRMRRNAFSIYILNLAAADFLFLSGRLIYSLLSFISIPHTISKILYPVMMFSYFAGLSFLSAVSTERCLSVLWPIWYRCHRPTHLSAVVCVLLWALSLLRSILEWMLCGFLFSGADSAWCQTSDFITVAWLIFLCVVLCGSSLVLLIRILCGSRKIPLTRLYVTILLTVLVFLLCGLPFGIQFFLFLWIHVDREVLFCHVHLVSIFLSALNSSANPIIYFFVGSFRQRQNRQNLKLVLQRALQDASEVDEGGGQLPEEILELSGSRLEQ
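System: HEK293 cells stably expressing human MrgX1 receptor; Dosing: test compound in the initial addition of three; Schedule: overnight plating, then 30 min 37 °C plus 30 min room-temperature dye loading; Detection: kinetic calcium dye fluorescence, Fluo-4 NW; Controls: per-plate positive and negative controls for Z′ factor.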
RGS4 pot = RGS4 potentiation or activation; HEK293 M3R/inducible RGS4, carbachol calcium flux Fluo4; active compounds read low; B-score at 10 µM; hit rate 0.92% among 310,000; AID 463111;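 active means B-score of the integrated calcium signal more than 4 SD below the library mean, with starting fluorescence not abnormally high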;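 further: negative B-score means reduced calcium response which marks RGS4 activation or potentiation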
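Material: Inducible-RGS4 HEK293 cells carrying M3 receptor; also added: carbachol at ECmax as muscarinic agonist stimulus; incubation: compound preincubation 20 min at room temperature before agonist; signal: Fluo4-AM (2 µM) calcium-flux fluorescence, kinetic read; measure: integrated calcium ratio converted to B score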
MrgX1 antag = human MrgX1 receptor antagonism, primary screen | Q96LB2 | B-score at 10 µM | MRGX1-HEK293 calcium flux, Fluo-4, BAM8-22 antagonism; active compounds read low | hit rate 1.3% among 310,000;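 active means calcium-response B-score plate-corrected more than 3 library SD below zero, starting fluorescence within 5 deviations, no agonist response on first addition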;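 further: peak minus trough fluorescence over baseline after final BAM8-22 challenge near maximal dose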
RGS4 block = inhibitors of human RGS4. P49798. HEK293 M3R/RGS4 inducible, Fluo-4 calcium flux; active compounds read high; triggered by carbachol at its EC20. B-score at 10 µM. hit rate 0.45% among 310,000. AID 463165;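 active means B-score, a plate-corrected calcium signal, over three deviations above library mean, with baseline fluorescence within five deviations of library mean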;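 further: RGS4 expression induced by doxycycline in cells with stable M3 receptor; B-score is computed from the integrated fluorescence ratio over baseline after carbachol; higher B-score means a larger calcium signal and so more RGS4 inhibition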
Target sequence (P49798 whole entry, looked up): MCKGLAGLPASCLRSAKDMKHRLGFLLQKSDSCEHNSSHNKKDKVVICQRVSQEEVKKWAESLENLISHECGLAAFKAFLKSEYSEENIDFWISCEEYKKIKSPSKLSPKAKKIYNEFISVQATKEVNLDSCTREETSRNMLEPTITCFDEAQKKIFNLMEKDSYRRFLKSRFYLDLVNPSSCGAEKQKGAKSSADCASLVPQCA
MrgX1 PAM = human MrgX1 positive allosteric modulation, primary screen; MrgX1-HEK293, Fluo-4 calcium flux, FDSS; active compounds read high; AID 588675; Q96LB2; B-score at 10 µM; hit rate 0.63% among 310,000;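 active means plate-corrected calcium response at least 3 library SD above typical, normal starting fluorescence, not activating the receptor alone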;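 further: compound read alongside a low EC10 to EC30 dose of BAM8-22 agonist; peak minus trough fluorescence over baseline measured at the second addition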
RGS4 inh valid = validation of RGS4 inhibitors; shares compounds with RGS4 block; HEK293 M3R/RGS4, carbachol calcium Fluo-4 fluorescence; carbachol added at its EC20; 0 = buffer wells, 100 = carbachol control; calcium response, % at 10 µM; hit rate 65% among 1,700; AID 492999;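 active means duplicate-averaged calcium response above the buffer-only control mean plus 5 SD of those controls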;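 further: integrated fluorescence ratio F max minus min over baseline F0; higher response in RGS4-induced cells means RGS4 inhibition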
RGS4 uninduced = checks RGS4 inhibitor effects in non-induced HEK293 M3R cells. shares compounds with RGS4 block. activity (percent), % at 10 µM. hit rate 20% among 1,900. carbachol calcium Fluo-4; submaximal (EC20) carbachol stimulus; buffer wells 0%, carbachol control wells 100%. AID 493000; call rule not given here;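 further: RGS4 induction absent so cells express M3R without RGS4; higher means more calcium signal and flags a non-specific hit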
M3R basal Ca ctr = signal in non-induced cells without carbachol, RGS4 inhibitor counter-screen | calcium response (agonist-mode artifact), % at 10 µM | HEK293 M3R/RGS4 non-induced, Fluo-4 calcium, no carbachol; normalised: buffer wells 0%, carbachol wells 100% | shares compounds with RGS4 block | hit rate 22% among 1,900;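 active means duplicate-averaged calcium rise in uninduced cells above buffer wells' mean plus 5 SD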
Starred values were filed as active, the others as inactive; i = inactive; . = not tested or not shown. Shown are actives, neighbours in structure and some others; about 3.5% of the full set was active somewhere.

SMILES	MrgX1 ag	RGS4 pot	MrgX1 antag	RGS4 block	MrgX1 PAM	RGS4 inh valid	RGS4 uninduced	M3R basal Ca ctr
COc1ccc2c(c1)-c1nc(NC(=O)c3ccco3)sc1CC2	i	i	i	17*	i	48%*	59%*	i
O=C(CCNc1ccc(F)cc1)c1ccco1	i	i	i	5.4*	i	11%*	i	i
CCCc1sc(N/N=C/c2ccccn2)nc1-c1ccc(Br)cc1	i	i	i	i	i	.	i	i
CCOc1ccc2cc(/C=C/C(=O)c3ccco3)c(Cl)nc2c1	i	i	i	i	i	i	i	40%*
O=C(CCC1CCCCC1)NNC(=O)c1cnccn1	i	i	i	8.4*	i	18%*	i	i
Cc1ccc(OCC(=O)NNC(=O)c2ccco2)c(C)c1	i	i	i	30*	i	i	i	i
COc1cc(C=C2C(=O)c3ccccc3C2=O)cc(OC)c1	i	i	i	7.5*	i	8.5%*	i	i
O=C(Nc1ccccc1)N1CCCC(c2nc(-c3cccs3)no2)C1 (configuration not stated)	i	i	i	i	i	.	.	.
Cc1ccc(C(C[N+](=O)[O-])c2c(-c3ccccc3O)[nH][nH]c2=O)cc1 (configuration not stated)	i	i	i	6.3*	i	34%*	68%*	22%*
COc1cc(/C=C/C(=O)c2ccc([N+](=O)[O-])o2)ccc1O	i	i	i	8.7*	i	39%*	i	i
COC(=O)c1cc(CSc2nc3ccccc3c(=O)n2C)oc1C	i	i	i	i	i	.	.	.
O=c1c2ccccc2nc2n1CCS2(=O)=O	i	i	i	6.2*	i	26%*	i	i
S=c1[nH]nc(-c2ccncc2)n1/N=C/C(Cl)=C\c1ccccc1	i	i	i	9.8*	i	20%*	44%*	i
CC(c1ccccc1)N(CCC(c1ccccc1)C1CCOC(C)(C)C1)C(=O)c1ccco1 (configuration not stated)	i	i	i	i	i	.	.	.
CCOc1ccc(NC(=O)CC2SC(=O)N(c3ccccc3)C2=O)cc1 (configuration not stated)	i	i	i	i	i	.	.	.
Clc1ccc(C2=Nn3c(nnc3-c3n[nH]c4c3CCC4)SC2)cc1Cl	i	i	i	10*	i	24%*	i	i
CC(=O)NCC1=C(NC(C)=O)C2CC1C(C)(C)C2C (configuration not stated)	i	i	i	i	i	.	.	.
CCN(C(=O)COC(=O)c1cc(-c2ccccc2)nc2ccc(Br)cc12)C1CCS(=O)(=O)C1 (configuration not stated)	i	i	i	i	i	.	.	.
Cc1cc(N2CCCCC2)n2ncc(-c3ccc(Cl)cc3)c2n1	i	i	i	i	i	.	.	.
COc1cc2[nH]c3c(N4CCC(C(N)=O)CC4)ncnc3c2cc1OC	i	i	i	5.7*	i	i	i	i
CSc1ccccc1OCc1cc(C(=O)NCCC2CCCCO2)no1 (configuration not stated)	i	i	i	11*	i	i	i	i
CCCC(NS(=O)(=O)c1ccc(-c2ccc(=O)[nH]n2)s1)c1cccs1 (configuration not stated)	i	i	i	i	i	.	.	.
N#C/C(=C/c1ccc(O)c(O)c1)C(=O)NCc1ccc(Cl)cc1	i	i	i	7.6*	13*	i	i	i
CN1CCn2c1nc(N1CCOCC1)nc2=O	i	i	i	i	i	.	.	.
Cc1cccc(N(Cc2cc3ccc(C)cc3[nH]c2=O)C(=O)c2ccco2)c1	i	i	i	i	i	.	i	i
SMILES	MrgX1 ag	RGS4 pot	MrgX1 antag	RGS4 block	MrgX1 PAM	RGS4 inh valid	RGS4 uninduced	M3R basal Ca ctr
CCn1c(C)cc(/C=C2/SC(=S)NC2=O)c1C	i	i	i	i	i	.	.	.
CCOc1ccc(C(=O)NC(=S)NCc2cccnc2)cc1[N+](=O)[O-]	i	i	i	i	i	.	.	.
COc1ccc(-c2nn(-c3ccccc3)cc2/C=C(\CC(=O)O)c2nc3ccccc3s2)cc1OC	i	i	i	6.2*	i	7.5%*	i	i
O=C(CCl)c1ccc2c(c1)CCN2C(=O)C1CCCCC1	i	i	i	i	i	i	i	14%*
Cc1nnc(SCc2cc([N+](=O)[O-])cc3c2OCOC3)[nH]c1=O	i	i	i	i	i	.	.	.
C(=N\Nc1nc(N2CCCCC2)nc(N2CCCCC2)n1)/c1c[nH]c2ccccc12	i	i	i	i	i	.	.	.
Cc1cc(Cl)ccc1N(CC(=O)N=Nc1c(O)[nH]c2ccccc12)S(C)(=O)=O	i	i	i	4.9*	i	5.5%*	i	i
COC(=O)CSc1[nH]c2ccc(F)cc2c1[N+](=O)[O-]	i	i	i	19*	i	34%*	i	i
CCOC(=O)Cc1cc(=O)[nH]c(/N=C(\N)Nc2ccc(C)cc2C)n1	i	i	i	i	i	.	.	.
Cc1ccsc1C(=O)N1CCc2ccccc2C1	i	i	i	i	i	.	.	.
COc1ccccc1/C=C/C=N/n1c(-c2cc(-c3ccccc3)n[nH]2)n[nH]c1=S	i	i	i	7.7*	i	45%*	36%*	i
Nn1c(Nc2ccccc2)nc2sc3c(c2c1=O)CCC3	.	i	.	4.8*	.	14%*	i	i
O=C(Nc1cccc(F)c1)Nc1ccnn1C1CCN(C(=O)CCN2CCCO2)CC1	i	i	i	i	i	.	.	.
